The values that follow come from ChEMBL document CHEMBL1142637, “New caryophyllene derivatives from Betula litwinowii” (2000).

Structures are written as SMILES. Converted amounts (≈) assume the structure as drawn.

What all share (format): functional
One experiment has as its system Akanthomyces muscarius. The experiment is described as follows: Antifungal activity against Cephalosporium ophidicola at 200 ug/mL after 7 to 10 days by agar tube dilution technique. The essentials: (§1)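 Agar tube dilution against plant pathogenic fungi. Compound in DMSO was mixed into molten SDA to a final 200 μg/mL and solidified as slants at room temperature. Slants were inoculated with 4×4 mm plugs cut from 1-week cultures and incubated 7–10 days at 29 °C. Linear growth (mm) was measured, and % inhibition was calculated against a DMSO-only medium control. Ketoconazole served as the reference drug.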

In the next experiment the test system is Ceratobasidium cereale. The experiment is described as follows: Antifungal activity against Rhizoctonia cerealis at 200 ug/mL after 7 to 10 days by agar tube dilution technique. The gist of the method: as §1
Another experiment has as its system Drechslera. The experiment is described as follows: Antifungal activity against Drechslera sorokinianse at 200 ug/mL after 7 to 10 days by agar tube dilution technique relative to ketoconazole. The essentials:
as §1

In another experiment the test system is Fusarium solani. Description: Antifungal activity against Fusarium solani at 200 ug/mL after 7 to 10 days by agar tube dilution technique relative to ketoconazole. The essentials: as §1
In a further experiment the test system is Escherichia coli. The experiment is described as follows: Antibacterial activity against Escherichia coli after 24 hrs. The essentials:
(§2)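 Broth microdilution MIC. Compound stock in DMSO, serially diluted 1000 to 0.97 μg/mL in sterile distilled water. Bacteria were freshly grown in double-strength Mueller-Hinton broth and adjusted to 108 CFU/mL. Equal volumes of dilution and suspension were mixed. Sterile water well served as growth control, and dilutions without organism as negative control. After 37 °C for 24 h, MIC was read as the first well without turbidity.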

In another experiment the test system is Staphylococcus aureus. The experiment is described as follows: Antibacterial activity against Staphylococcus aureus after 24 hrs. The essentials: as §2
A further experiment deals with Micrococcus luteus. The experiment is described as follows: Antibacterial activity against Micrococcus luteus after 24 hrs. The gist of the method: as §2
In a further experiment the test system is Pseudomonas aeruginosa. Description: Antibacterial activity against Pseudomonas aeruginosa after 24 hrs. The essentials: as §2
The next experiment concerns Nakaseomyces glabratus. Description: Antifungal activity against Candida glabrata after 24 hrs. The gist of the method: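 Broth microdilution: pure compound stock in DMSO, serially diluted from 1000 to 0.97 μg/mL in sterile distilled water. Each dilution was mixed with an equal volume of standardized C. glabrata suspension in yeast medium. Sterile water served as growth control, and dilutions without organism as negative control. After 24 h at 37 °C, MIC was read as the first well without turbidity.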

A further experiment relates to Bacillus cereus. Description: Antibacterial activity against Bacillus cereus after 24 hrs. The gist of the method:
as §2

A word on the inhibition: it is the change of the read-out against control, counted positive when it falls. A higher inhibition goes with a response far below the control. The term MIC denotes the smallest concentration in the dilution series that meets the test's criterion for growth inhibition. A high value points to weaker potency.

Take `C=C1CCC[C@H](CO)CC[C@@H]2[C@@H]1CC2(C)C`: the inhibition at 200 µg/mL turned out to be 100% in the experiment with Akanthomyces muscarius, 100% with Ceratobasidium cereale, 75% in the experiment with Drechslera and 59% in the experiment on Fusarium solani. In addition, the MIC was determined as 250 µg/mL (≈ 1120 µM) in the experiment with Escherichia coli; 250 µg/mL (≈ 1120 µM) in the experiment with Staphylococcus aureus; 250 µg/mL (≈ 1120 µM) in the experiment on Micrococcus luteus; 250 µg/mL (≈ 1120 µM) in the experiment on Pseudomonas aeruginosa; 125 µg/mL (≈ 562 µM) in the experiment with Nakaseomyces glabratus; 125 µg/mL (≈ 562 µM) in the experiment with Bacillus cereus.
Consider `O=C(N[C@H](CO)[C@H](O)c1ccc([N+](=O)[O-])cc1)C(Cl)Cl` [CHLORAMPHENICOL], for which the minimal inhibitory concentration (MIC) with Escherichia coli is 250 µg/mL (≈ 774 µM); in the experiment on Staphylococcus aureus it was 7.81 µg/mL (≈ 24.2 µM); with Micrococcus luteus, 125 µg/mL (≈ 387 µM); against Pseudomonas aeruginosa, 62.5 µg/mL (≈ 193 µM); against Bacillus cereus, 125 µg/mL (≈ 387 µM).
`CC(=O)N1CCN(c2ccc(OCC3COC(Cn4ccnc4)(c4ccc(Cl)cc4Cl)O3)cc2)CC1` (stereo unspecified) [KETOCONAZOLE] showed a minimal inhibitory concentration (MIC) against Nakaseomyces glabratus of 62.5 µg/mL (≈ 118 µM).
